This is a sample that favours compounds with a hit; in the whole collection about 5.7% have one here.
Mdm2-MdmX inh – disrupts the human Mdm2-MdmX interaction | actives 3% (n = 330,000) | O15151+Q00987 | SaOS-2 split-luciferase Mdm2/MdmX complementation, luminescence | inhibition, % at 8 µM;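 active = inhibition of at least 50% at 8 µM in the primary screen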
Target sequence (O15151 whole entry, looked up): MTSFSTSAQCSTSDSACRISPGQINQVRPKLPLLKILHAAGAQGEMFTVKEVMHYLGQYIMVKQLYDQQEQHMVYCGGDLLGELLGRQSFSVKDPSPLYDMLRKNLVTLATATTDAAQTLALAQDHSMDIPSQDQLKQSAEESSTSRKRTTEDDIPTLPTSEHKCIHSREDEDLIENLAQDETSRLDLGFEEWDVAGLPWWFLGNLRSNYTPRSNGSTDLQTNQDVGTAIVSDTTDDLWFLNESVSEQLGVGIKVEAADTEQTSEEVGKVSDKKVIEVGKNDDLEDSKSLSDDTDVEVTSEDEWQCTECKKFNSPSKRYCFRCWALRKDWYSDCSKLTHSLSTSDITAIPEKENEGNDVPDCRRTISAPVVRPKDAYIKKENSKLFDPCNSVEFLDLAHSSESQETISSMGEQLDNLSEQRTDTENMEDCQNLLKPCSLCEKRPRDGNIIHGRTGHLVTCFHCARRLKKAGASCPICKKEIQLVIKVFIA
Target sequence (Q00987 whole entry, looked up): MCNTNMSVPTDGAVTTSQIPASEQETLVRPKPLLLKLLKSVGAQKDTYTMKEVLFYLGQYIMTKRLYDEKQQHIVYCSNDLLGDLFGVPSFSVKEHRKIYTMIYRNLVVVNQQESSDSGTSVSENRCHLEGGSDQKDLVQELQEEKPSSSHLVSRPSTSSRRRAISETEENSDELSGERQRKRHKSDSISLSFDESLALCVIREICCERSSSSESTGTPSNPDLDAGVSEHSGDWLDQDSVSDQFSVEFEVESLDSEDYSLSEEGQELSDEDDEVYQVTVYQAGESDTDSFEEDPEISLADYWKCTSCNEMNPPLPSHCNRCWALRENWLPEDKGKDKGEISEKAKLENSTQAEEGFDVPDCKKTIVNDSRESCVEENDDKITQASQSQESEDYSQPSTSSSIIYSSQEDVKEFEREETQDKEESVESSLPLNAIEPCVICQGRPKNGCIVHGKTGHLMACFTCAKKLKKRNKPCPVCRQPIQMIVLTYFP
SKKanGAS inh – blocks kanamycin growth of S. pyogenes SKKanGAS strain; BacTiter-Glo, 6 h; inhibition, % at 7.5 µM; actives 1.3% (n = 300,000); AID 1662;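 active = mean replicate score, as percent of positive control median, at least 50; inconclusive = mean below 50 but one replicate at or above 50; inactive = mean and every replicate below 50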;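 also: strain carries kanamycin resistance gene driven by streptokinase promoter and grows in 40 µg/ml kanamycin; loss of luminescence reflects streptokinase promoter inhibition or plain growth inhibition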
Calb FLC – C. albicans growth modulation with fluconazole | growth inhibition, % (no concentration beside the values) | actives 0.57% (n = 300,000) | C. albicans CaCi-2 (fluconazole-resistant clinical isolate) + fluconazole, Alamar Blue growth, 48 h | AID 1979;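 active = growth inhibition above about 58% in most replicates, limit read from the data, passing the limit was not always enough; inconclusive = exactly half the replicates above a set limit; inactive = most replicates below a set limit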;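 also: all wells also contain fluconazole at 8 µg/ml as a sub-toxic cotreatment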
T cruzi repl – T. cruzi replication inhibition; T. cruzi beta-gal in NIH3T3, luminescence, 90 h; inhibition, % (concentration not given with the values); actives 1.4% (n = 300,000); AID 1885;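 active = mean inhibition across valid replicates above about 55%, limit read from the data; inconclusive = mean below that limit but half or more replicates reach it; inactive = mean below it, under half of replicates reach it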;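 also: signal also drops with host cell toxicity which is not excluded here; higher percent means less beta-gal luminescence so fewer parasites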
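compound dosing = single 50 nL compound addition per well in DMSO | material = NIH/3T3 host cells with β-galactosidase reporter T. cruzi | input = 5,000 host fibroblasts per well | timing = ≥90 h infection period, 3 h prior cell attachment | read-out basis = percent inhibition of parasite-derived β-gal signal | detection = GalScreen β-gal luminescence, detergent lysis, 60 min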
CSC inhib – cancer stem cell inhibition; cancer stem cell-like cells viability, luminescence; inhibition, % at 7.5 µM; actives 1.1% (n = 300,000); AID 2717; in the data active = inhibition above about 75%; inconclusive = no clear call, values can overlap the other calls; tested in HMLE shEcad cells
Beta apoptosis – blocks beta cell apoptosis | INS-1E cytokine-induced death, ATP luminescence, 48 h; percent of positive-control rescue, neutral wells zero | protection from apoptosis, % (test concentration not listed) | actives 0.8% (n = 300,000) | AID 435005;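 active = Every replicate reaches about 75%, or at least half do and their mean reaches it too, limit read from the data; inconclusive = At least half of replicates reach the limit but their mean does not; inactive = Under half of replicates reach the limit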;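 also: higher means more ATP so stronger rescue from cytokine killing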
Numbers stand for hits; – = inactive; ? = inconclusive; · = no result shown.

SMILES	Mdm2-MdmX inh	SKKanGAS inh	Calb FLC	T cruzi repl	CSC inhib	Beta apoptosis
COc1ccccc1NC(=O)CSc1nnc(C2CCCCC2)n1-c1ccccc1	–	–	–	–	82.0	–
O=C(Nc1ccn(Cc2c(F)c(F)cc(F)c2F)n1)c1ccc(COc2ccc(Cl)cc2Cl)o1	–	50.0	–	–	–	–
CSc1c(CC(=O)NCCCO)n(Cc2ccccc2)c2ccccc12	–	–	–	–	–	–
C/C(CC(=O)Nc1ccc(OCc2ccccc2)cc1)=N\NC(=O)C(=O)Nc1ccc(C)c(Cl)c1	–	–	–	–	–	–
CCOc1cc(C2C(C#N)=C(N)OC(C)=C2C(C)=O)cc(Br)c1O (configuration not stated)	–	–	–	–	–	–
C/C(=N\NC(=O)c1ccccc1F)c1cccc(NC(=O)c2ccccc2)c1	–	–	–	–	·	–
CCN(CC)c1ccc(/C=C2\SC(=O)N(C(C)C)C2=O)o1	–	–	–	56.3	–	–
O=c1ccsn1Cc1ccccc1	–	–	–	67	–	–
COc1cc(/C=C2\SC(=S)NC2=O)ccc1OS(=O)(=O)c1ccccc1	–	–	–	–	97	113
O=C(CSc1ccccc1)NCC1(N2CCOCC2)CCCCC1	–	–	–	–	–	·
CN(C)CC(C)(C)CN=Cc1c(O)[nH]c2ccccc12	–	–	–	60.5	–	–
Nc1nonc1-c1nc2ccccc2n1Cc1ccc(Cl)cc1	–	–	–	–	–	–
O=C(CN1CCC(c2nc3ccccc3s2)CC1)N1CCCCC1	–	–	–	–	–	–
Cc1cccc(C2c3[nH]c4ccccc4c3CCN2Cc2cccn2-c2ncccn2)c1 (configuration not stated)	–	–	–	58	–	–
CN(CCCNC(=O)c1cc2c(Cl)nc3ccccc3c2s1)Cc1ccccc1	–	–	–	69	–	–
O=c1c2ccccc2nc2n1CCc1c-2[nH]c2ccccc12	–	·	·	·	78	–
Cn1cc(S(=O)(=O)Nc2cccc3ccccc23)c(=O)n(C)c1=O	–	–	–	–	–	–
CCc1ccc(OCCCCN(C)Cc2ccccc2)cc1	–	–	–	55	·	·
COc1ccc(NC(=S)NNC(=S)Nc2cccc(C(F)(F)F)c2)cc1	–	–	–	–	–	–
COC(=O)c1cc(=O)n(Cc2ccc(F)cc2)c(=Nc2ccccc2)s1	–	–	–	–	86	–
c1ccc(C2c3[nH]c4ccccc4c3CCN2Cc2cccn2-c2ccccn2)nc1 (configuration not stated)	–	–	–	–	–	–
Cc1ccc(NC(=O)NC2CCCCCCC2)cc1	–	·	–	·	–	–
CCOc1cc(/C=C\c2[nH]c(=O)[nH]c(=O)c2[N+](=O)[O-])ccc1OC(C)CC (configuration not stated)	–	–	–	–	78	–
CC(=O)Nc1ccc(NC(=O)CCc2c(C)noc2C)cc1	–	·	·	·	·	·
COC(=O)c1cccc(NC(=O)c2cccc([N+](=O)[O-])c2)c1	–	–	–	–	–	–
SMILES	Mdm2-MdmX inh	SKKanGAS inh	Calb FLC	T cruzi repl	CSC inhib	Beta apoptosis
O=C(CCN1CCN(c2ccccc2F)CC1)c1ccc(Br)cc1	–	–	–	–	·	–
O=C(CNS(=O)(=O)c1ccc(Br)s1)NCC1COc2ccccc2O1 (configuration not stated)	–	–	88	–	–	–
CCOc1ccccc1CN1CCN(CC2=Cc3cc(OC)ccc3OC2)CC1CCO (configuration not stated)	–	–	–	55	–	–
Cc1c(C(=O)NCc2ccccc2CN2CCCC2)oc2ccc(F)cc12	–	·	·	·	·	–
COc1ccc(-c2nc3ncccc3n2O)cc1	–	–	–	–	–	–
O=c1[nH]c(NNC(=S)NCc2ccccc2)nc2c1C1(CCCCC1)Cc1ccccc1-2	–	101	?	–	106	–
COc1ccc(NC(=O)COC(=O)c2c3c(nc4ccccc24)CCCC3)cc1	–	–	–	–	–	–
O=C(N/C=N/OCc1ccc(Cl)cc1Cl)NOCc1ncc(C(F)(F)F)cc1Cl	–	–	–	–	124	–
O=C(COC(=O)CCc1nc2ccccc2c(=O)[nH]1)Nc1ccc2c(c1)OCO2	–	–	–	–	–	–
CCCCCn1c(CN2CCN(c3cc(Cl)ccc3C)CC2)nc2c1c(=O)[nH]c(=O)n2C	–	86	–	–	112	–
C/C(CC(=O)NCc1ccccc1Cl)=N/NC(=O)c1ccccn1	–	–	–	–	–	–
CC1CCCN(CCCNC(=O)c2cc3c(Cl)nc4ccccc4c3s2)C1 (configuration not stated)	–	–	–	77	85	–
O=C(/C=C/c1ccccc1)NCC(=O)N/N=C/c1cccs1	–	–	–	–	–	–
C=C1SC(Nc2c(C)cccc2C)=NC12CCCCC2	–	–	–	64	–	–
CCN(CCCCCN(C)C)Cc1cc2ccccc2o1	–	–	–	55	·	·
CC(=O)OCC1=C(C(=O)O)N2C(=O)[C@@H](NC(=O)Cc3cccs3)[C@H]2SC1	–	103	·	–	–	–
CSc1nc(N)nc2c1ncn2CC(=O)N[C@H](CO)Cc1c[nH]c2ccccc12	–	·	·	·	·	–
Cc1nn(-c2ccccc2)c(Cl)c1C(=O)Nc1nnc(C2CCCCC2)s1	–	–	–	–	–	–
Cc1ccc(NC(=O)C[n+]2ccn(C3=C([O-])c4ccccc4C3=O)c2)cc1	–	–	–	–	–	–
N#CCCN(CCC#N)C(=O)C1c2ccccc2Oc2ccccc21	–	–	–	–	–	–
O=C(CSc1nnc(Cn2nnc3ccccc32)o1)N(Cc1ccc(Cl)cc1)c1ccccc1	–	–	–	–	–	99.1
O=C(NCc1cccnc1)/C(=C\c1ccc(-c2ccc(Cl)c(Cl)c2)o1)S(=O)(=O)c1ccccc1	·	–	?	–	113	105
O=c1cc(OCc2ccccc2)cc[nH]1	–	·	·	·	·	–
COc1ccccc1C(=O)NC(=O)COC(=O)c1ccc([N+](=O)[O-])cc1Cl	–	–	–	–	–	–
CC(Nc1nc(-c2cccnc2)nc2ccccc12)c1ccc(F)cc1 (configuration not stated)	–	–	–	56	–	–
C=CCn1c(O)c(N=Nc2ccccc2)c2ccccc21	–	–	–	–	–	–
COc1ccc2c(c1)c1ncn(CCc3ccccc3)c(=O)c1n2C	–	–	–	–	–	–
CC(=O)N(C1=C(Cl)C(=O)c2ccccc2C1=O)C1CCCCC1	–	53	–	58	–	–
CC(=O)c1ccc(NC(=O)Nc2ccccc2)cc1	–	–	–	–	–	–
Cc1ccc(-c2nc(NC(=O)c3cc(C(C)(C)C)nn3C)sc2C)cc1Cl	–	–	–	·	–	–
